# Screens as filed in PubChem.
# NR2E3 ag-1: human photoreceptor-specific nuclear receptor agonism; Q9Y5X4; CHO-S Gal4-NCOR/VP16-NR2E3 two-hybrid, luciferase; inhibition of corepressor binding, % at 3.98 µM; 360,000 tested, 0.35% active;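 active = inhibition above the mean of all tested compounds plus 3 SD, cut at about 70% in these data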;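 note: 0% = DMSO with NR2E3 transfected cells and 100% = cells lacking NR2E3 construct; higher means lower luciferase signal from less NR2E3 corepressor binding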
# ADAM17 inh: inhibits human ADAM17; inhibition, % at 6.95 µM; P78536; recombinant ADAM17, EDANS/DABCYL FRET peptide cleavage; 370,000 tested, 0.83% active; AID 720648;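 active = inhibition above the mean of compounds lying between control limits plus 3 SD, set per campaign, cut at about 8.5% in these data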;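 note: 0% = DMSO-only wells as the low control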
# GASC-1 inh: inhibitors of human GASC-1 (JMJD2C) demethylase; Q9H3R0; GST-JMJD2C(1-420) H3K9me3 demethylation, DELFIA europium; inhibition, % at 2.35 µM; 330,000 tested, 0.069% active; AID 2099;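 active = more than half of a compound's replicate wells show inhibition beyond 50%, single wells judged on their own value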;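 note: signal counts dimethyl H3K9 product captured on neutravidin plate; 0% = median of DMSO wells and 100% = 0.3 times that DMSO median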
# Target sequence (Q9H3R0 1-420 limits assumed): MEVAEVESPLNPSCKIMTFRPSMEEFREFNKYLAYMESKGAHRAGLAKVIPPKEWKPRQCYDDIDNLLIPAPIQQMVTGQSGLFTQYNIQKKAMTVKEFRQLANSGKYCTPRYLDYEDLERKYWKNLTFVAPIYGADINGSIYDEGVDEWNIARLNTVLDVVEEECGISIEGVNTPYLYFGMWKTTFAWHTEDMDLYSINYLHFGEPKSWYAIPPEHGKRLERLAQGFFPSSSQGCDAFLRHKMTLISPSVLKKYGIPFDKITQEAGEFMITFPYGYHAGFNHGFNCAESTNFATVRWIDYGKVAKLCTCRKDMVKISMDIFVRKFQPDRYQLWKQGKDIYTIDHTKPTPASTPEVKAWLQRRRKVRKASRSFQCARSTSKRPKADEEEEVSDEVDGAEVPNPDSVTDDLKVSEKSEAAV
# NR2E3 ag-2: activates human photoreceptor nuclear receptor NR2E3; Q9Y5X4; GST-NR2E3/biotin-RetCOR TR-FRET, 1536-well; inhibition of corepressor binding, % at 4.78 µM; 320,000 tested, 0.12% active; AID 2300;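 active = percent inhibition above the cutoff of mean plus 3 SD of all tested compounds, set per screening campaign, cut at about 20% in these data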;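 note: 0% = DMSO wells and 100% = biotin wells as full block of FRET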
#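 System: GST-tagged NR2E3 plus biotinylated RetCOR corepressor; Buffer or medium: pH 7.5 Tris-based buffer; Probe or stimulus: RetCOR corepressor, biotinylated, 7 nM; Doses: compound at 4.8 µM, single dose; Schedule: 5 h incubation at 4 °C; Technique: time-resolved FRET; Evaluation: percent inhibition of TR-FRET ratio; Replication: one well per compound, singlicate testing.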
# proKLK7 act: activates the human kallikrein-7 zymogen; P49862; purified proKLK7, EDANS-DABCYL substrate fluorescence; 100% is mature enzyme control, 0% vehicle; activation, % at 7 µM; 370,000 tested, 0.9% active; AID 652039;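 active = activation above the mean of all tested compounds plus 3 SD, computed per campaign excluding outliers beyond control limits, cut at about 13% in these data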
# Target sequence (P49862 whole entry, looked up): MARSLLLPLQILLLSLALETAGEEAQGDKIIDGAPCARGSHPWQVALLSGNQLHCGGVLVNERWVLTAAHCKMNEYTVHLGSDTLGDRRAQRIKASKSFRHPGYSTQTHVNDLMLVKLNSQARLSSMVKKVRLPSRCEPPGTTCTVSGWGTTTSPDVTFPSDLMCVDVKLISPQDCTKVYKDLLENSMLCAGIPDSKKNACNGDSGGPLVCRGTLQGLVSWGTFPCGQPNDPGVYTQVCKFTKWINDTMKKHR
# ADAM10 inh: inhibitors of human ADAM10. recombinant ADAM10, EDANS/DABCYL FRET peptide cleavage, 3 h. inhibition, % at 7 µM. O14672. 370,000 tested, 0.62% active;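 active = inhibition above a per-campaign cutoff equal to the mean of compounds falling between control-based bounds plus 3 SD, cut at about 20% in these data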;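 note: 0% = DMSO wells while the 100% control is not disclosed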
# ADAM10 confirm: human ADAM10 inhibition, confirmation. shares compounds with ADAM10 inh. inhibition, % at 6.95 µM. 2,100 tested, 1% active. ADAM10 QFRET peptide cleavage, EDANS fluorescence;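 active = inhibition above about 20% chosen separately for each screening run, limit read from the data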;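 note: 0% = DMSO wells and 100% = marimastat wells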
# ADAM17 counter: inhibits human ADAM17 in ADAM10 exosite counter-screen. shares compounds with ADAM10 inh. ADAM17 QFRET peptide cleavage, EDANS fluorescence. inhibition, % at 6.95 µM. 2,100 tested, 0.5% active;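 active = mean triplicate inhibition above the solvent-only control wells' mean plus 3 SD, cut at about 12% in these data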;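 note: 0% = DMSO wells and 100% = marimastat wells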
# * = called active by the depositor; . = no result shown. Shown are actives, neighbours in structure and some others; about 2.5% of the full set was active somewhere.
SMILES,NR2E3 ag-1,ADAM17 inh,GASC-1 inh,NR2E3 ag-2,proKLK7 act,ADAM10 inh,ADAM10 confirm,ADAM17 counter
Cc1ccc(Cc2c(-c3ccccc3)nc3c(Cl)cc(C(F)(F)F)cn23)cc1,12.3,-3.4,.,.,-0.3,-6.3,.,.
Cc1nc(Cl)c(C(=O)NC(=O)NCc2ccccc2)c(C)c1Cl,-1.5,-3.4,-1.0,-1.9,-0.1,-3.4,.,.
COc1ccc(C2(c3ccc(OC)cc3)NC(=O)N(CC(=O)Nc3ccc(OC(F)F)cc3)C2=O)cc1,-28.8,5.7,-31.0,2.2,-0.6,31.4*,9.1,2.2
CC(C)C[C@H](NC(=O)c1[nH]cnc1C(=O)N[C@@H](C)C(=O)OC(C)(C)C)C(=O)OCc1ccccc1,6.4,12.2*,-1.2,-0.1,-0.1,21.2*,4.0,1.1
COc1ccc(N2CCN(C(=O)c3ccc(C(C)(C)C)cc3)CC2)cc1,-8.2,-4.5,-5.5,1.6,0.2,88.5*,0.7,0.4
O=C(/C=C/c1ccccc1O)c1ccccc1,-21.3,-11.2,.,.,0.5,-35.5,.,.
COc1cccc(CNc2nc3cc(-c4ccccc4CO)sc3c(=O)n2C)c1,-21.9,-2.5,.,.,0.1,-21.8,.,.
Cc1nn(CC(=O)NC2CCCCC2)c(C)c1[N+](=O)[O-],20.8,-3.0,.,.,-0.1,-16.4,.,.
COc1ccc(C)cc1NC(=O)CN(c1ccccc1F)S(C)(=O)=O,3.3,-4.6,10.5,3.8,0.3,-4.8,.,.
CCOC(=O)/C=C/C(=O)Nc1ccc(Oc2ccccc2)cc1,-9.4,1.0,-2.5,-4.0,-0.1,21.4*,2.3,0.4
Nc1cccc(CCc2ccncc2)c1,3.3,0.2,1.1,3.8,-0.4,21.1*,-0.1,0.2
COc1ccc2nc(SCC(=O)Nc3ccc(S(=O)(=O)N4CCCC4)cc3)c(C#N)cc2c1,-22.8,-3.7,156.9,-1.2,-23.5,71.7*,20.1*,9.6
Cc1ccc(S(=O)(=O)N(CCC(=O)Nc2ccc(OC(F)(F)F)cc2)c2ccccc2)cc1,11.8,7.8,2.4,2.6,0.8,20.5*,8.6,2.5
O=C(NCc1ccncc1)c1cccc(S(=O)(=O)NCc2ccccc2)c1,-24.6,4.0,12.5,0.7,0.3,1.8,.,.
Cc1ccc(C(=O)n2ccc3ccc(-c4ccc5ccn(Cc6ccccc6)c5c4)cc32)cc1,.,-6.1,.,.,-3.3,-20.3,.,.
Cc1c(C(=O)N(C)Cc2ccc(OC(F)F)cc2)oc2ccccc12,-17.2,1.8,27.9,1.1,-0.2,19.8*,1.9,0.1
Cc1cc(C)c2cccc(N)c2n1,-8.8,-2.3,9.0,-1.8,-0.7,-7.6,.,.
CNC(=S)N/N=C/c1cn(CCOc2ccc(OC)cc2)c2ccccc12,-33.8,5.0,-15.7,1.2,-2.7,20.3*,12.0,5.2
COC(=O)c1cc(COc2ccc3ccc(=O)oc3c2)c(C)o1,-15.4,-48.6,3.1,2.6,-1.1,-166.2,.,.
COc1ccc(N(C)C(=O)c2oc(=O)c3ccccc3c2-c2ccc(C)cc2)c(OC)c1,-6.6,1.8,50.8,3.3,0.6,21.8*,2.2,0.8
COc1ccc(C(=O)N/N=C/c2ccc(OC)c(COc3ccccc3)c2)cc1,-31.8,0.6,-1.7,-1.4,0.9,70.8*,11.7,3.9
CCc1nc(NCc2ccc3c(c2)OCO3)c2oc3ccccc3c2n1,-18.8,7.8,38.6,-3.3,0.8,27.6*,5.8,1.6
O=C(CCc1ccc(S(=O)(=O)NC2CCCCC2)cc1)N(Cc1ccccc1)Cc1ccccc1,-12.6,6.5,-13.5,3.3,-0.3,21.1*,7.3,2.1
Cc1nc2c(n1C1CCCCC1)C(=O)c1ccccc1C2=O,-12.4,-3.7,2.3,-2.8,-0.6,-4.1,.,.
CCOC(=O)C1CCN(C(=O)Cn2cc(C(=O)c3ccco3)c3ccccc32)CC1,-12.7,-4.2,-0.9,2.3,-0.2,63.9*,4.5,2.4
SMILES,NR2E3 ag-1,ADAM17 inh,GASC-1 inh,NR2E3 ag-2,proKLK7 act,ADAM10 inh,ADAM10 confirm,ADAM17 counter
COC(=O)C1=C(C)N(Cc2ccc(Cl)cc2)C(=S)NC1c1cccc(OC)c1 (stereo not drawn),.,6.8,.,.,-0.1,21.9*,4.4,2.4
CC(C)(C)OC(=O)[C@H](Cc1ccccc1)NC(=O)c1nc[nH]c1C(=O)N1CCN(c2ccccc2)CC1,22.8,7.2,7.8,-0.6,0.1,21.6*,4.8,2.5
Cc1ccc(NC(=O)COC(=O)CN2C(=O)C3CCCCC3C2=O)cc1S(=O)(=O)N1CCOCC1 (stereo not drawn),-3.2,0.1,3.1,-3.0,-0.4,-7.5,.,.
COCC1CCN(C(=O)c2cc(COc3ccc(-n4cncn4)cc3)on2)CC1,15.9,-2.1,0.4,2.5,-0.9,-4.5,.,.
COc1ccc(NC(=O)C(C)N2c3cccc4cccc(c34)S2(=O)=O)cc1 (stereo not drawn),20.1,-18.3,5.6,1.8,0.8,-59.2,.,.
CC(=O)Nc1nc(-c2ccc(Cl)cc2)nc(C)c1C(C)=O,-16.9,-1.8,-1.7,-2.8,-0.5,-2.2,.,.
CC1(C)SC(=S)N(/N=C/c2ccccc2)C1N(O)C(=O)Nc1ccc([N+](=O)[O-])cc1 (stereo not drawn),-21.2,6.2,-7.4,-1.5,0.2,22.2*,2.7,0.5
C=CCC1(Cl)C(=O)C(Cl)=C(N2CCOCC2)C1(OC)OC (stereo not drawn),-6.0,-1.4,0.0,0.2,0.7,6.4,.,.
Cc1cccc(NC(=O)c2nc[nH]c2C(=O)Nc2cccc(C)c2)c1,-32.5,-1.5,1.4,-1.7,0.5,-2.0,.,.
CC(C)C[C@H](NC(=O)c1[nH]cnc1C(=O)Nc1ccc(CNC(=O)OC(C)(C)C)cc1)C(=O)OC(C)(C)C,7.7,9.1*,-0.4,-0.8,-5.2,25.4*,25.4*,5.8
COc1cccc(NC(=O)[C@@H](NC(=O)N2CCn3c2nc2ccccc23)C(C)C)c1,-21.6,-1.4,2.9,-4.5,0.2,20.6*,2.2,-0.2
COC(=O)c1c(O)cc(C(C)(C)C)n(-c2ccc(F)cc2)c1=O,13.5,-1.0,7.0,-1.9,-0.7,-10.1,.,.
Cc1cc(C)n2c(Nc3c(C)cccc3C)c(-c3ccccn3)nc2n1,-0.6,-4.1,.,.,0.2,-11.3,.,.
COc1ccc(OC)c(-c2cc(C3CCN(c4ncccc4[N+](=O)[O-])CC3)[nH]n2)c1,1.7,8.5,2.8,-3.3,0.5,23.7*,3.4,1.3
